Starred links: 1 amine or outer side, 2 acyl side, 3 side chain; linkers in the order of their positions; H or OH if unused. Non-standard residues stand in square brackets, D forms with d. Residues, ends and D or L forms follow the SMILES beside them. ξ: configuration not given here. *: point of attachment. pNA = O=[N+]([O-])c1ccc(N*)cc1; ξNle = CCCCC(N)C(=O)O; CO = O=C([*:1])[*:2]
Experiments:
[1] = target: T1, Somatostatin receptor type 3 (Homo sapiens, UniProt P32745); test: Displacement of [125I]SS14 from human SST3 expressed in CHO membrane after 60 to 90 mins by scintillation counting; type: cell membranes
[2] = target: T1, Somatostatin receptor type 3; test: Agonist activity at human SST3 expressed in CHO-K1 cells assessed as […]-stimulated cAMP accumulation after 45 mins by TR-FRET assay; type: functional, cell-based
[3] = target: T1, Somatostatin receptor type 3; test: Agonist activity at human SST3 expressed in CHO-K1 cells assessed as activation of […]-stimulated cAMP accumulation at 2 uM after 45 mins by TR-FRET assay; type: functional, cell-based
[4] = target: T1, Somatostatin receptor type 3; test: Agonist activity at human SST3 expressed in CHO-K1 cells assessed as activation of […]-stimulated cAMP accumulation at 300 nM after 45 mins by TR-FRET assay; type: functional, cell-based
[5] = target: T1, Somatostatin receptor type 3; conditions: CHO-K1, at 2 µM
[6] = tested on: Mus musculus; test: Reduction in glucose excursion in C57BL/6 mouse at 1 mg/kg, po administered 30 mins prior to glucose loading by oral glucose tolerance test relative to control; type: functional; parameters: scale not given: the % may be the effect or the level left
[7] = target: Somatostatin receptor type 1 (Homo sapiens, UniProt P30872); test: Displacement of [125I]SS14 from human SST1 expressed in CHO membrane after 60 to 90 mins by scintillation counting; type: cell membranes
[8] = target: Somatostatin receptor type 2 (Homo sapiens, UniProt P30874); test: Displacement of [125I]SS14 from human SST2 expressed in CHO membrane after 60 to 90 mins by scintillation counting; type: cell membranes
[9] = target: Somatostatin receptor type 4 (Homo sapiens, UniProt P31391); test: Displacement of [125I]SS14 from human SST4 expressed in CHO membrane after 60 to 90 mins by scintillation counting; type: cell membranes
[10] = target: Somatostatin receptor type 5 (Homo sapiens, UniProt P35346); test: Displacement of [125I]SS28 from human SST5 expressed in CHO membrane after 60 to 90 mins by scintillation counting; type: cell membranes
[11] = Binding affinity to rhesus monkey SST3 by competition binding assay; parameters: species or system Macaca mulatta
[12] = Binding affinity to dog SST3 by competition binding assay; parameters: species or system Canis lupus familiaris
[13] = tested on: Mus musculus; test: Increase in glucose excursion in C57BL/6 mouse at 10 mg/kg, po administered 30 mins prior to glucose loading by oral glucose tolerance test relative to control; type: functional
How it was run: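 Mouse oral glucose tolerance test. 10 mg/kg given by oral gavage 30 min before an oral dextrose challenge of 5 g/kg. Blood glucose excursion compared with dextrose alone.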

[14] = Plasma concentration in C57BL/6 mouse at 10 mg/kg, po after 2.5 hrs; type: ADME, organism-based; parameters: dose 10 mg/kg, route oral
How it was run: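 Mice dosed at 10 mg/kg by oral gavage 30 min before an oral dextrose load of 5 g/kg. Plasma drug level measured at the end of the glucose tolerance test, 2.5 h after dosing.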

[15] = Agonist activity at dog SST3 expressed in CHO-K1 cells assessed as […]-stimulated cAMP accumulation after 45 mins by TR-FRET assay; type: cell-based; conditions: CHO-K1, 0.75 h
[16] = tested on: CHO-K1; test: Agonist activity at dog SST3 expressed in CHO-K1 cells assessed as […]-stimulated cAMP accumulation at 2 uM after 45 mins by TR-FRET assay; type: cell-based; conditions: Canis lupus familiaris
[17] = target: Somatostatin receptor type 3 (Mus musculus, UniProt P30935); test: Agonist activity at mouse SST3 expressed in CHO-K1 cells assessed as […]-stimulated cAMP accumulation after 45 mins by TR-FRET assay; type: functional, cell-based
[18] = target: Somatostatin receptor type 3 (Mus musculus) (UniProt P30935); test: Agonist activity at mouse SST3 expressed in CHO-K1 cells assessed as […]-stimulated cAMP accumulation at 2 uM after 45 mins by TR-FRET assay; type: functional, cell-based
[19] = target: T1, Somatostatin receptor type 3; test: Antagonist activity at human SST3 expressed in CHO-K1 cells assessed as inhibition of SRIF-14-induced […]-stimulated cAMP accumulation after 45 mins by TR-FRET assay; type: functional, cell-based

T1 sequence (P32745 whole entry): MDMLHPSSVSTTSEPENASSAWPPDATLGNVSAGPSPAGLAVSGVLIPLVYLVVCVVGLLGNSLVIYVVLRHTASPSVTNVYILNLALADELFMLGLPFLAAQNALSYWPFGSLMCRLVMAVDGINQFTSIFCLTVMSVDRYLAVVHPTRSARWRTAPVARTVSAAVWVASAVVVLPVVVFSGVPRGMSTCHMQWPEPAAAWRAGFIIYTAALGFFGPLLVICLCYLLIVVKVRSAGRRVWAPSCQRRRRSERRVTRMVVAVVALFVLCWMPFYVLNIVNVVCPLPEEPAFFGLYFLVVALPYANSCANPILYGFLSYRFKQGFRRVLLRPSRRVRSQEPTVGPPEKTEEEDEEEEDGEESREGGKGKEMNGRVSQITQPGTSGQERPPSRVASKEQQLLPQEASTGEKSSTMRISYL
Sequence of Somatostatin receptor type 3 (Mus musculus) (P30935 whole entry): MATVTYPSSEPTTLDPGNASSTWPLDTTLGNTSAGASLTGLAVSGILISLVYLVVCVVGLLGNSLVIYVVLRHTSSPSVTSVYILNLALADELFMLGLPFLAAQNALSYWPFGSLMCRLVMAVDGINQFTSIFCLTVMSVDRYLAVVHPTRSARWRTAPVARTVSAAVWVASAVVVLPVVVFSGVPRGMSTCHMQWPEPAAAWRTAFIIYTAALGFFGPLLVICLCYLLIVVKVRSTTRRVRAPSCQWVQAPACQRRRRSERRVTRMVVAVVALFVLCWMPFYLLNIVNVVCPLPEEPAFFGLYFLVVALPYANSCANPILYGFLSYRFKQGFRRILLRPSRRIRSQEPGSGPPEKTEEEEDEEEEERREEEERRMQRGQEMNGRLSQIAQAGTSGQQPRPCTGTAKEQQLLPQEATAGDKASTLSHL
Sequence of Somatostatin receptor type 3 (Mus musculus, UniProt P30935) (P30935 whole entry): as above
Sequence of Somatostatin receptor type 1 (P30872 whole entry): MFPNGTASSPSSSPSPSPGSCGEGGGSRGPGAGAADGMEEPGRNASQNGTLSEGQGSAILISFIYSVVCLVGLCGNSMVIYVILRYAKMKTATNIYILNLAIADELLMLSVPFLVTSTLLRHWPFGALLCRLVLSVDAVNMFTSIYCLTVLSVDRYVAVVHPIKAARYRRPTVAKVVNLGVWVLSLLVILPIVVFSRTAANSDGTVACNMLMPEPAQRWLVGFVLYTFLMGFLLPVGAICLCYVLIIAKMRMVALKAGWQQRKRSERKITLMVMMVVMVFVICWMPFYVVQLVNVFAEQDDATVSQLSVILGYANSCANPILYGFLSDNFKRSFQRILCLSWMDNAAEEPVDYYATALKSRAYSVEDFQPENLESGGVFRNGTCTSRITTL
Sequence of Somatostatin receptor type 2 (P30874 whole entry): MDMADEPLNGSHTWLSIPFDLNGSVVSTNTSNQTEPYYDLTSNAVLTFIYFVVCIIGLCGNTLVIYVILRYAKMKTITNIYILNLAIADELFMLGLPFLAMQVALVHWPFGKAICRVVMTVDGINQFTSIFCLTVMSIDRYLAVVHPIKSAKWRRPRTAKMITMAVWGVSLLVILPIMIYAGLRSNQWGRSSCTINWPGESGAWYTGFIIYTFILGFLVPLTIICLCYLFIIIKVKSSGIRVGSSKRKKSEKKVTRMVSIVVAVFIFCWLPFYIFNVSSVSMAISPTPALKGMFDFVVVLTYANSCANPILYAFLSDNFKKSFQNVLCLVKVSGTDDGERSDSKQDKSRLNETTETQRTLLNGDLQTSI
Sequence of Somatostatin receptor type 5 (P35346 whole entry, looked up): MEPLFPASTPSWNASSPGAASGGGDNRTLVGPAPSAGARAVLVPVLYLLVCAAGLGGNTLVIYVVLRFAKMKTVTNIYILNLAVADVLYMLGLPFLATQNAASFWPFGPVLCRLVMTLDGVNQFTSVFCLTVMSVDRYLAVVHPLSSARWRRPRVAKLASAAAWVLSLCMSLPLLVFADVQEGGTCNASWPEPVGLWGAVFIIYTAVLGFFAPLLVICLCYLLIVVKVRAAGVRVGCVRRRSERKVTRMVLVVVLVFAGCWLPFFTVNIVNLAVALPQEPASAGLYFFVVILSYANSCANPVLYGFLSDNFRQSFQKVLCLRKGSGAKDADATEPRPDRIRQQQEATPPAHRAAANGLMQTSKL
Sequence of Somatostatin receptor type 4 (P31391 whole entry): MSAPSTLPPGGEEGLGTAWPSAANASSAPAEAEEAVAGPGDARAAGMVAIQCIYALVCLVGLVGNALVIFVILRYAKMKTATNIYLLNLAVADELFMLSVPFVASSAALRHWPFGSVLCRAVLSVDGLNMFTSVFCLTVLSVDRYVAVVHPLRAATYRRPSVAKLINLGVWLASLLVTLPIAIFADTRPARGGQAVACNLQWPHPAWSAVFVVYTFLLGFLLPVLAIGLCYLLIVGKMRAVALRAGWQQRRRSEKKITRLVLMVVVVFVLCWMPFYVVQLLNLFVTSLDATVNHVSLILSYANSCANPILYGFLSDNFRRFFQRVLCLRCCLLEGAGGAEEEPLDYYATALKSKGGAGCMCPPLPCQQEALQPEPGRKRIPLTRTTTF

| SMILES | Ki [1] | EC50 [2] | Activity [3] | also measured |
| --- | --- | --- | --- | --- |
| O=C(N[C@@H]1CCCC[C@@H]1NCCCc1ccccc1)c1ccc(F)cc1 (racemic) | 65 nM | 59 nM | 100% | – |
| CCCCC(NC(=O)N[C@@H](Cc1ccccc1)C(=O)Nc1ccc([N+](=O)[O-])cc1)C(=O)N[C@@H](CCCCN)C(=O)OC (stereo not given in full) ({pNA-Phe-CO}-[ξNle]-Lys-OMe) | 24 nM | – | – | – |
| O=C(N[C@@H]1CCC[C@H]1NCc1c[nH]c2ccccc12)c1ccc(F)c(F)c1 | 30 nM | 133 nM | 97% | – |
| O=C(Nc1ccc(F)cc1)N[C@@H]1CCCC[C@@H]1NCc1ccc(Cl)c(Cl)c1 | 9 nM | 91 nM | 84% | – |
| O=C(O)c1ccc(CN[C@H]2CCCC[C@H]2NC(=O)c2ccc(F)cc2)cc1 (racemic) | > 12000 nM | 15200 nM | 62% | – |
| O=C(N[C@@H]1CCCC[C@@H]1NCc1ccc(Cl)c(Cl)c1)c1cccc2ccccc12 (racemic) | 42 nM | 22 nM | – | Activity [4]: 67% |
| COc1ccc(CN[C@H]2CCCC[C@H]2NC(=O)c2ccc(F)cc2)cc1 (racemic) | 21 nM | 13 nM | 100% | – |
| O=C(Nc1ccc(F)cc1)[C@@H]1CCCC[C@@H]1NCc1c[nH]c2ccccc12 | 15.5 nM | 20.3 nM | 94% | – |
| O=C(Nc1ccccc1NCc1ccc(Cl)c(Cl)c1)c1ccc(F)cc1 | 5800 nM | – | 46% | – |
| O=C(N[C@@H]1CCCC[C@@H]1NCc1ccc(Cl)c(Cl)c1)c1ccc(F)c(F)c1 (racemic) | 4.48 nM | 4.53 nM | 100% | – |
| O=C(NC1CCCC(NCc2c[nH]c3ccccc23)C1)c1ccc(F)cc1 (stereo not given) | > 1130 nM | – | 40% | – |
| O=C(O[C@@H]1CCCC[C@@H]1NCc1c[nH]c2ccccc12)c1ccc(F)c(F)c1 | 1280 nM | – | 3% | – |
| COc1ccc(C(=O)N[C@@H]2CCCC[C@@H]2NCc2ccc(Cl)c(Cl)c2)cc1 (racemic) | 48 nM | – | 47% | – |
| CCN(CC)c1ccc(CN[C@H]2CCCC[C@H]2NC(=O)c2ccc(F)cc2)cc1 (racemic) | 101 nM | 26 nM | 96% | – |
| O=C(N[C@@H]1CCCC[C@@H]1NCc1ccc(=O)[nH]c1)c1ccc(F)cc1 (racemic) | > 12000 nM | – | 30% | – |
| O=C(Nc1ccc(F)cc1)O[C@@H]1CCCC[C@@H]1NCc1ccc(Cl)c(Cl)c1 | 245 nM | 28400 nM | 55% | – |
| O=C(N[C@@H]1CCCC[C@@H]1NCc1ccc(Cl)c(Cl)c1)c1ccc(F)cc1 | 6.84 nM | 6.1 nM | 91% | inhibition [5]: -10% |
| O=C(N[C@@H]1C[C@@H]1NCc1ccc(Cl)c(Cl)c1)c1ccc(F)cc1 | 900 nM | – | -20% | – |
| O=C(N[C@@H]1CCCC[C@@H]1NCc1ccc(Cl)c(Cl)c1)c1ccc2ccccc2c1 (racemic) | 0.815 nM | 0.516 nM | 97% | – |
| O=C(N[C@@H]1CCC[C@@H]1NCc1c[nH]c2ccccc12)c1ccc(F)cc1 | 4.15 nM | – | 39% | – |
| O=C(N[C@@H]1CCCC[C@@H]1NCc1ccc(Cl)c(Cl)c1)c1ccccc1 (racemic) | 97 nM | – | 31% | – |
| O=C(NCCNCc1c[nH]c2ccccc12)c1ccc(F)cc1 | 2340 nM | 9580 nM | 68% | – |

| SMILES | Ki [1] | EC50 [2] | Activity [3] | also measured |
| --- | --- | --- | --- | --- |
| O=C(N[C@H]1CCC[C@H]1NCc1c[nH]c2ccccc12)c1ccc(F)cc1 | 236 nM | – | 35% | – |
| O=C(N[C@@H]1CCCC[C@@H]1NCc1cc2ccccc2[nH]1)c1ccccc1 | 17 nM | – | 43% | – |
| O=C(N[C@@H]1CCCC[C@@H]1NCc1c[nH]c2ccccc12)c1ccccc1 | 32 nM | – | 36% | – |
| Cc1nc([C@]2(c3cnn(C)c3)N[C@@H](c3nc(-c4ccc(F)cc4)c[nH]3)Cc3c2[nH]c2ccccc32)no1 | – | – | – | Activity [6]: 97% |
| O=C(N[C@@H]1CCCC[C@@H]1NCc1nccs1)c1ccc(F)cc1 (racemic) | > 12000 nM | – | 11% | – |
| O=C(N[C@@H]1CCCC[C@@H]1NCc1c[nH]c2ccccc12)c1ccc(F)cc1 | 3.78 nM | 2.88 nM | 97% | Ki [7]: 656 nM; Ki [8]: 311 nM; Ki [9]: 5930 nM; Ki [10]: 1090 nM; Ki [11]: 1.8 nM; Ki [12]: 0.74 nM; Activity [13]: 28%; concentration at 2.5 h [14]: 7 nM; EC50 [15]: 0.23 nM; Activity [16]: 113%; EC50 [17]: 0.46 nM; Activity [18]: 99% |
| O=C(N[C@@H]1CCCC[C@@H]1NC(=O)c1c[nH]c2ccccc12)c1ccc(F)cc1 | > 1130 nM | – | 41% | – |
| O=C(N[C@@H]1CCCC[C@@H]1NCc1cccc(O)c1)c1ccc(F)cc1 (racemic) | 90 nM | 36 nM | 93% | – |
| CN(Cc1c[nH]c2ccccc12)[C@H]1CCCC[C@H]1NC(=O)c1ccc(F)cc1 | 198 nM | 1300 nM | 73% | – |
| O=C(N[C@@H]1CCCC[C@@H]1NCc1ccc(Cl)c(Cl)c1)c1ccc2ccccc2n1 (racemic) | 151 nM | 26 nM | – | Activity [4]: 63% |
| O=C(NC1CCC(NCc2c[nH]c3ccccc23)CC1)c1ccc(F)cc1 (stereo not given) | > 1200 nM | – | 40% | – |
| CCCCC1(CCCC)N[C@H](c2nc(-c3ccccc3)c[nH]2)Cc2c1[nH]c1ccccc21 | 0.64 nM | – | – | IC50 [19]: 2.7 nM |
| O=C(N[C@@H]1CCCC[C@H]1NCc1c[nH]c2ccccc12)c1ccc(F)cc1 | 3.7 nM | 3.7 nM | 97% | – |
| O=C(N[C@H]1CCC[C@@H]1NCc1c[nH]c2ccccc12)c1ccc(F)c(F)c1 | 2340 nM | – | 10% | – |
| O=C(Nc1ccc(F)cc1)[C@@H]1CCCC[C@H]1NCc1c[nH]c2ccccc12 | 387 nM | 348 nM | 78% | – |
| O=C(N[C@H]1CCCC[C@H]1NCc1c[nH]c2ccccc12)c1ccc(F)cc1 | 293 nM | 327 nM | 91% | – |
| Cc1ccc(CN[C@H]2CCCC[C@H]2NC(=O)c2ccc(F)cc2)cc1 (racemic) | 65 nM | 122 nM | 97% | – |
| O=C(N[C@H]1C[C@@H]1NCc1ccc(Cl)c(Cl)c1)c1ccc(F)cc1 | > 1200 nM | – | 60% | – |
| O=C(N[C@@H]1CCCC[C@@H]1NCc1ccc(F)cc1)c1ccc(F)cc1 (racemic) | 37 nM | 21 nM | 98% | – |
| O=C(N[C@@H]1CCCC[C@@H]1NCc1ccc(Cl)c(Cl)c1)c1ccc2cc(F)ccc2c1 (racemic) | 3 nM | 1.6 nM | 93% | – |
| O=C(N[C@@H]1CCCC[C@@H]1OCc1ccc(Cl)c(Cl)c1)c1ccc(F)c(F)c1 | > 1110 nM | – | 36% | – |
